Sampled rows, rich in hits. Any-hit rate of the full collection: about 2%.
HNF4A DNA FP: change in binding of human HNF4 alpha to DNA; P41235; HNF4a-FITC DNA binding, fluorescence polarization, 1 h; activity change, % at 10 µM; 360,000 compounds, 0.3% hits; in the data active means activity change above about 30%, passing the limit was not always enough
Rpn11 inh: inhibitors of human proteasome Rpn11. inhibition, % at 20 µM. AID 588493. 360,000 compounds, 0.59% hits. human 26S proteasome, Ub4-pepOG fluorescence polarization; 20S core pre-blocked with epoxomicin. O00487;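 active means inhibition at 20 µM, scaled to each plate's controls, above about 33%, limit read from the data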
SENP1 inh: SENP1 (human) catalytic domain inhibition. Q9P0U3. recombinant SENP1 catalytic domain, CyPet-SUMO1-YPet FRET cleavage. inhibition, % at 10 µM. 360,000 compounds, 0.21% hits. AID 624204;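 active means inhibition at least 30% at 10 µM, raw YFP signal under a set limit, fluorescence ratio 0.5 to 1.5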
Target sequence (Q9P0U3 419-644 limits assumed): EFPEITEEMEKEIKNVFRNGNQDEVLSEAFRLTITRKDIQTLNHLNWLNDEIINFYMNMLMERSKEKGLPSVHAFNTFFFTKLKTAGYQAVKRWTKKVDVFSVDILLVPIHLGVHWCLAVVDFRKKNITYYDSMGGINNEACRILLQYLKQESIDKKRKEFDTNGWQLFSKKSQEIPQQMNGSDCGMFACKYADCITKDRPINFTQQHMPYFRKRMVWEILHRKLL
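Assay system – human recombinant His6-tagged SENP1 catalytic domain enzyme · Input – SENP1 enzyme, 20 pM final · Buffer or medium – Tris pH 8 buffer plus EDTA, NaCl, BME, BSA, NP40, catalase · Schedule – 50 min reaction at room temperature · Technique – FRET read of cyan and yellow fluorescence · Control set – no-enzyme wells low, DMSO-plus-enzyme wells high control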
ATG4B inh: blocks human ATG4B protease cleavage of LC3 substrate | Q9Y4P1 | ATG4B cleavage of LC3-PLA2, NBD-HPC fluorescence, 1 h | inhibition, % at 8.33 µM | 340,000 compounds, 0.51% hits; in the data active means inhibition above about 40%
TPT1 inh: inhibitors of Candida albicans tRNA 2'-phosphotransferase TPT1; recombinant caTPT1, FP RNA substrate dephosphorylation; inhibition, % at 5 µM; 300,000 compounds, 0.81% hits; AID 1962;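 active means inhibition above the mean of all tested compounds plus 3 SD, set per screening campaign, cut at about 24% in these data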
CSN inh: blocks human CSN-mediated cullin deneddylation. Q92905. Purified CSN, SCF-Nedd8-OG deneddylation, fluorescence polarization. inhibition, % at 12.5 µM. 360,000 compounds, 0.38% hits;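 active means pattern-corrected inhibition above about 35%, with an unprinted fluorescence ratio check between 0.5 and 1.5, limit read from the data, passing the limit was not always enough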
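Assay system: purified human Csn5 enzyme expressed in HEK293T cells; Input: 0.24 nM Csn5 enzyme, final concentration; Reagent: 10 nM SCFSkp2-Nedd8OG; Compound dosing: 12.5 µM single point; Times: reaction 90 min, room temperature; Technique: fluorescence polarization readout.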
ATG4B conf: ATG4B (human) inhibition, single-dose confirmed. shares compounds with ATG4B inh. ATG4B protease fluorescent substrate cleavage assay. inhibition, % at 8.33 µM. 320 compounds, 92% hits. AID 504757; in the data active means inhibition above about 39%
PLA2 counter: inhibits human PLA2, flagging false ATG4B inhibitors. shares compounds with ATG4B inh. purified PLA2, NBD-C6-HPC fluorescence, 45 min. inhibition, % at 8.33 µM. 1,600 compounds, 66% hits. AID 588402; in the data active means inhibition above about 50%
Target sequence (P04054 whole entry, looked up): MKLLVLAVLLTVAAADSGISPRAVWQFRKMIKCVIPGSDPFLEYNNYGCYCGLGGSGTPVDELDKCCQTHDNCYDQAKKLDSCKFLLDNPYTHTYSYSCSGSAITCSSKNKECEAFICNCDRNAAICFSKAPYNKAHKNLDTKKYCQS
Numbers stand for hits; – = inactive; · = no result shown.

SMILES	HNF4A DNA FP	Rpn11 inh	SENP1 inh	ATG4B inh	TPT1 inh	CSN inh	PLA2 counter	others
CCn1c(N2CCN(S(=O)(=O)c3ccc(Cl)cc3)CC2)nc2ccccc21	–	–	–	59.9	–	–	67.3
COC(=O)C1=C(C)NC(C)=C(C(=O)OC)C1c1ccc(-c2cc(Cl)ccc2Cl)o1	–	–	–	–	–	–	·
CCOC(=O)C1CCCN(C(=O)c2ccc3c(=O)n(Cc4ccccc4OC)c(=S)[nH]c3c2)C1 (stereo not given)	–	–	–	50.8	–	–	–	ATG4B conf=73.6
C#CCOCCOCCOCCNc1nc(N2CCN(C(=O)CCCCCCCCCCNC(=O)[C@H](CCCCN)n3cc(C)nn3)CC2)nc(N2CCN(C(=O)CCCCCCCCCCNC(=O)[C@H](CCCN=C(N)N)n3cc(C[C@@H](C)CC)nn3)CC2)n1	·	·	·	68.6	–	·	70.0
CCC(=O)NC(=S)Nc1cccc(Cl)c1N1CCCCC1	–	–	–	42	–	–	–	ATG4B conf=61
Cc1cccc(N2CCN(C(=S)NCc3ccco3)CC2)c1C	–	–	–	45.9	–	–	–
O=C(Cc1cccc(NC(=O)C2CCCN(C(=O)C3CC3)C2)c1)Nc1ccc(C(=O)N2CCOCC2)cc1 (stereo not given)	–	–	–	–	·	–	·
Cc1ccccc1/C=N/Nc1ccnc2cc(Cl)ccc12	–	–	–	48	–	–	–	ATG4B conf=65
COC(=O)C[C@H]1N(S(=O)(=O)c2ccc(C)cc2)C(C(C)C)CC1(C(=O)OC)C(=O)OC (stereo not given in full)	–	·	–	·	·	–	·
O=C(CSCc1c(Cl)cccc1Cl)Nc1ccccc1-c1ccccc1	–	–	–	74	–	–	80
CS(=O)(=O)CCC(C(=O)Nc1ccc2c(c1)OCO2)N1Cc2ccccc2C1=O (stereo not given)	–	–	–	–	–	–	·
CN(Cc1ccccc1F)C(=O)CNC(=O)Cc1cccc2ccccc12	–	–	–	–	–	–	·
Cc1ccc(/C=N/Nc2ccnc3cc(Cl)ccc23)c(C)c1	–	–	–	46	–	–	–
N#CC1(NC(=O)CN2C(=O)NC(Cc3c[nH]c4ccccc34)C2=O)CCCCC1 (stereo not given)	–	–	–	–	·	–	·
Cc1ccc(OC(=O)N(C)C[C@@H]2OCc3cn(nn3)CCCC(=O)N([C@@H](C)CO)C[C@H]2C)cc1	–	–	–	·	·	–	·
Cn1c(C(=O)N2CCc3ccccc3C2)cc2oc3ccccc3c21	–	–	–	59	–	–	64
COC(=O)c1c[nH]c2c1-c1cc(C(=O)OCc3ccccc3)n(S(=O)(=O)c3ccc(C)cc3)c1C(=O)C2=O	–	–	–	–	·	–	·
NS(=O)(=O)c1cccc(NC(=O)c2cccnc2Oc2ccccc2)c1	–	–	–	–	–	–	·
CC(=O)c1ccccc1NC(=O)COc1ccc(N(C)S(=O)(=O)c2ccc(C)c(C)c2)cc1	–	–	–	85	·	–	–
CCN(CC)C(=O)[C@H]1C[C@H](CC(=O)NCc2ccc(OC)c(OC)c2)C(=O)N2CCc3c([nH]c4cc(-c5ccco5)ccc34)[C@]12C	–	–	–	–	·	–	·
CN(Cc1cn(Cc2cccc(Cl)c2)nn1)C1CN(Cc2cn(Cc3cccc(Cl)c3)nn2)S(=O)(=O)C1 (stereo not given)	–	·	–	·	·	–	·
CCOc1ccc2c(c1)C(c1ccccc1)=NNC(c1ccccc1)=N2	–	–	–	75	–	–	72
CCCC1=NN2C(=N)/C(=C\c3cc(C)n(Cc4ccccc4)c3C)C(=O)N=C2S1	–	–	–	–	–	–	·
COC(=O)c1nn(C)c(=O)[nH]c1=O	–	–	–	–	·	–	·
COc1ccc(Nc2c(-c3cc4ccccc4o3)nc3nc(C)cc(C)n23)cc1	–	·	–	·	·	–	·
CCCCc1c(-c2ccc(F)cc2)ncn1CCc1ccccc1OC	–	·	–	·	·	–	·
